# According to ChEMBL document CHEMBL1275590, “Novel arylimidamides for treatment of visceral leishmaniasis” (Antimicrob Agents Chemother, 2010):
# Legend:
# [1] = Tmax in Swiss Webster mouse at 16.5 mg/kg, po by HPLC-MS/MS analysis; format: ADME, organism-based; design: dose 16.5 mg/kg, route oral; settings: in vivo
# Method in brief: (§1)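 Male Swiss Webster mice (n = 3 per time point), single dose by oral gavage (sterile water solution) or tail-vein bolus i.v. (water diluted 1:1 with 2× saline, over ~10–20 s); dose volume 5 ml/kg. Terminal blood sampled from 5 min to 72 h postdose; plasma quantified by HPLC-MS/MS (positive-ion SRM). Noncompartmental analysis gave Cmax, Tmax, AUC0-∞, CL, Vss; bioavailability from p.o. versus i.v. exposure.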
# Mus musculus [2] = test: Toxicity in BALB/c mouse assessed as gastric inflammation at 150 mg/kg/day, po; format: organism-based, Stomach; design: route oral; settings: in vivo
# [3] = Half life in Swiss Webster mouse at 16.5 mg/kg, po by HPLC-MS/MS analysis; format: ADME, organism-based; design: dose 16.5 mg/kg, route oral; settings: in vivo
# Method in brief: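 Male Swiss Webster mice, n = 3 per time point. For i.v., the compound was dissolved in sterile water, diluted 1:1 with 2× saline, and given as a tail-vein bolus over ~10–20 s. For p.o., it was given by gavage in sterile water. Dose volume was 5 ml/kg. Terminal plasma was taken from 5 min to 72 h and measured by HPLC-MS/MS (calibration 2.5–10,000 nM). Parameters came from noncompartmental analysis.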
# [4] = Tmax in Swiss Webster mouse at 1 mg/kg, iv by HPLC-MS/MS analysis; format: ADME, organism-based; design: dose 1 mg/kg, route intravenous; settings: in vivo; method in brief: as §1
# Mus musculus [5] = test: Hepatotoxicity in BALB/c mouse assessed as alkaline phosphatase level in serum at 10 mg/kg/day, iv administered for five days (Rvb= 134 U/L); format: toxicity, organism-based; design: route intravenous; settings: in vivo
# Mus musculus [6] = test: Toxicity in BALB/c mouse assessed as ruffled fur at 50 mg/kg/day, ip administered for five days; format: organism-based; design: route intraperitoneal; settings: in vivo
# [7] = Tmax in Swiss Webster mouse at 4.9 mg/kg, iv by HPLC-MS/MS analysis; format: ADME, organism-based; design: dose 4.9 mg/kg, route intravenous; settings: in vivo; method in brief: as §1
# Leishmania donovani = test: Antileishmanial activity against Leishmania donovani promastigotes in BALB/c mouse assessed as inhibition of liver parasitemia at 100 mg/kg/day, po administered for five days; format: functional; design: scale not given: the % may be the effect or the level left
# Method in brief: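 Murine VL model in L. donovani-infected mice. Compounds were dissolved in water and given i.p. or p.o. once daily for 5 days (4 days for one i.p. regimen). Liver parasitemia was compared with untreated controls by unpaired Student's t test, P ≤ 0.05.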
# [8] = Induction of mutagenicity in Salmonella serovar Typhimurium TA 98 assessed as number of revertant colonies at 10 ug by Ames assay in presence of Aroclor 1254-induced rat liver S9 metabolic activation system; format: toxicity, subcellular, Salmonella enterica subsp. enterica serovar Typhimurium
# Method in brief: (§2)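 Ames plate incorporation with S. Typhimurium TA98 and TA100, with or without Aroclor 1254-induced rat liver S9 (10% vol/vol). Compound was dissolved in sterile water and serially diluted to 1–500 μg/plate. Positive controls were 2-nitrofluorene and sodium azide without S9, and 2-aminoanthracene with S9; sterile water and DMSO served as vehicles. Revertant colonies and background lawn were scored. A mutagen was defined as a mean revertant count at least 2-fold over solvent control. Single experiment.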
# [9] = Induction of mutagenicity in Salmonella serovar Typhimurium TA 100 assessed as number of revertant colonies at 1 ug by Ames assay in presence of Aroclor 1254-induced rat liver S9 metabolic activation system; format: toxicity, subcellular, Salmonella enterica subsp. enterica serovar Typhimurium; method in brief: as §2
Compound,Tmax [1],Activity (Mus musculus [2]),half-life [3],Tmax [4],Activity (Mus musculus [5]),Activity (Mus musculus [6]),Tmax [7],Activity (Leishmania donovani),Activity [8],Activity [9]
CCOc1cc(NC(=N)c2ccccn2)ccc1-c1ccc(-c2ccc(NC(=N)c3ccccn3)cc2OCC)o1,2 h,Toxic,1440 min,5 min,118 U/L,Toxic,5 min,–,–,–
CC(C)Oc1cc(NC(=N)c2ccccn2)ccc1-c1ccc(-c2ccc(NC(=N)c3ccccn3)cc2OC(C)C)o1,–,–,–,–,–,–,–,71%,38,159
